# Values without a mark were called inactive. Active and inactive are the calls of the source.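 Rule for the calls: active = at least one off-target enzyme showing weaker fluorescent probe labeling in any proteome panel; inactive = no off-target enzyme affected in any panel.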
# System: Soluble Proteome
# Test: anti-target inhibition in MCF7 proteome, late-stage follow-up, selectivity assay for PAD4 inhibitor project, cell lysate, gel-based fluorescence, soluble and membrane fractions (AID 651628)
# Conditions: CA-Rh gel-based ABPP, anti-target count, at 10 µM, active compounds read high
# Procedure, shortened: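 Buffer or medium: DPBS; System: MCF7 soluble or membrane proteome; Quantity: proteome protein concentration of 1 mg/ml; Also added: CA-Rh probe, 10 µM; Times: compound pre-incubation 1 h, then probe labelling 1 h, both 25 °C; Control set: DMSO-only reference; Signal: SDS-PAGE separation with in-gel fluorescence scanning of labelled bands.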
row,Structure (SMILES),number of anti-targets
1,COC1=C(Br)C(=O)c2nc(-c3ccccn3)ccc2C1=O,0
2,COC1=C(N)C(=O)c2nc(-c3nc(C(=O)O)c(C)c(-c4ccc(OC)c(OC)c4O)c3N)ccc2C1=O,0
3,NC1=CC(=O)c2ccc(-c3ccccn3)nc2C1=O,0
4,COC1=C(Br)C(=O)c2ncccc2C1=O,> 5 (active)
5,NC1=CC(=O)c2ccc(-c3cccc(C(=O)O)n3)nc2C1=O,0
6,COC1=C(N)C(=O)c2ncccc2C1=O,0
7,COC(=O)c1cccc(-c2ccc3c(n2)C(=O)C(Br)=CC3=O)n1,0
8,O=C1C(O)=C(O)C(=O)c2ncccc21,0
9,COC1=CC(=O)c2nc(C#N)ccc2C1=O,> 5 (active)
10,O=C1C=C(Br)C(=O)c2ncccc21,> 5 (active)
11,COC1=C(I)C(=O)c2nc(C#N)ccc2C1=O,> 5 (active)
12,COC(=O)c1nc(C(=O)OC)c(NC(C)=O)c(-c2ccccc2Br)c1C,0
13,COC(=O)c1cccc(-c2ccc3c(n2)C(=O)C(N)=CC3=O)n1,0
14,NC1=CC(=O)c2cccnc2C1=O,0

# Source: PubChem BioAssay AID651628 (The Scripps Research Institute Molecular Screening Center, 2012)
